From ChEMBL document CHEMBL1134293, “Design of selective and soluble inhibitors of tumor necrosis factor-alpha converting enzyme (TACE)” (J Med Chem, 2001)
In brackets after ≈: the same amount, converted by molar mass.

Columns and labels:
Interstitial collagenase = target: T1, Interstitial collagenase (Homo sapiens, UniProt P03956); assay: Inhibition potency was determined by fluorescence-based peptide assay against matrix metalloprotease-1; set-up: species or system Escherichia coli
T1 sequence (P03956 whole entry): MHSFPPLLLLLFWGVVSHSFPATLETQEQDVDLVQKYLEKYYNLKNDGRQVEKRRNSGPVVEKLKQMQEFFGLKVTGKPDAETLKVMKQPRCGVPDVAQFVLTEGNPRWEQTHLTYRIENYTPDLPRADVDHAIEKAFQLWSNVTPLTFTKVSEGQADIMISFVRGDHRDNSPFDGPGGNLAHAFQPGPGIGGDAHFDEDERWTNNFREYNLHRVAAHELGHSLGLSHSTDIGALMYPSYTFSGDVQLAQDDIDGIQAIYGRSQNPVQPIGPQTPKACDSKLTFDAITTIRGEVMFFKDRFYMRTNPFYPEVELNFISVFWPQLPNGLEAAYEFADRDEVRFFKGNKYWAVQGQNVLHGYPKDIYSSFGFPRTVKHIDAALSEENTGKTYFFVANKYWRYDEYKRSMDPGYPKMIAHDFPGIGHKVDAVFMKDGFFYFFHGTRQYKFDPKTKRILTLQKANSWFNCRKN
Outline: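 Recombinant MMP-1 catalytic domain expressed in E. coli, refolded 1 h in 200 mM NaCl, 50 mM Tris, 5 mM CaCl2, 10 μM ZnSO4, 0.01% Brij 35, pH 7.6, and assayed at 1.0 nM in the same buffer. Enzyme preincubated 20 min at room temperature with inhibitor (eleven-point 3-fold dilutions). Reaction started with fluorogenic Dnp-Pro-Cha-Gly-Cys(Me)-His-Ala-Lys(Nma)-NH2; ex 343/em 450 nm; IC50 (nM).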

Stromelysin-1 = Stromelysin-1 (Homo sapiens, UniProt P08254); assay: Inhibition potency was determined by fluorescence-based peptide assay against matrix metalloprotease-3; set-up: species or system Escherichia coli
Sequence of Stromelysin-1 (P08254 whole entry): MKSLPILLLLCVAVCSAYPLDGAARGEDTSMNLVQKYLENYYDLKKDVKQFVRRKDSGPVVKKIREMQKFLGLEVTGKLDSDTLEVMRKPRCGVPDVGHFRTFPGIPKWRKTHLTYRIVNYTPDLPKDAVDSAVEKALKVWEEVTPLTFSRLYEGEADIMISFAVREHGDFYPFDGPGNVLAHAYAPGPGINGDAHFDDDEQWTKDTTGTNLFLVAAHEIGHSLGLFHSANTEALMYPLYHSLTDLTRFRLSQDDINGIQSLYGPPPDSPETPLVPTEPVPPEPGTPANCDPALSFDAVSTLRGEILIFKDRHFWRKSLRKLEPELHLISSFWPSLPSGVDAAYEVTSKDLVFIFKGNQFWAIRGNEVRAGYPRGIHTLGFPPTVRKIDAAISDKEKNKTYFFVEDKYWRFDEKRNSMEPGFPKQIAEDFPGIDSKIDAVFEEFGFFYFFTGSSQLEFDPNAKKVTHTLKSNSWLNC
Outline: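 Full-length active MMP-3 expressed in E. coli, refolded 1 h in 200 mM NaCl, 50 mM Tris, 5 mM CaCl2, 10 μM ZnSO4, 0.01% Brij 35, pH 7.6, used at 5 nM in the same buffer. Preincubated 20 min at room temperature with inhibitor across eleven 3-fold dilutions, then fluorogenic Dnp-Pro-Cha-Gly-Cys(Me)-His-Ala-Lys(Nma)-NH2 added; product read at ex 343/em 450 nm; IC50 (nM).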

[1] = target: Matrix metalloproteinase-9 (Homo sapiens, UniProt P14780); assay: Inhibition potency was determined by fluorescence-based peptide assay against matrix metalloprotease-9
Sequence of Matrix metalloproteinase-9 (P14780 whole entry, the tested form may be a part): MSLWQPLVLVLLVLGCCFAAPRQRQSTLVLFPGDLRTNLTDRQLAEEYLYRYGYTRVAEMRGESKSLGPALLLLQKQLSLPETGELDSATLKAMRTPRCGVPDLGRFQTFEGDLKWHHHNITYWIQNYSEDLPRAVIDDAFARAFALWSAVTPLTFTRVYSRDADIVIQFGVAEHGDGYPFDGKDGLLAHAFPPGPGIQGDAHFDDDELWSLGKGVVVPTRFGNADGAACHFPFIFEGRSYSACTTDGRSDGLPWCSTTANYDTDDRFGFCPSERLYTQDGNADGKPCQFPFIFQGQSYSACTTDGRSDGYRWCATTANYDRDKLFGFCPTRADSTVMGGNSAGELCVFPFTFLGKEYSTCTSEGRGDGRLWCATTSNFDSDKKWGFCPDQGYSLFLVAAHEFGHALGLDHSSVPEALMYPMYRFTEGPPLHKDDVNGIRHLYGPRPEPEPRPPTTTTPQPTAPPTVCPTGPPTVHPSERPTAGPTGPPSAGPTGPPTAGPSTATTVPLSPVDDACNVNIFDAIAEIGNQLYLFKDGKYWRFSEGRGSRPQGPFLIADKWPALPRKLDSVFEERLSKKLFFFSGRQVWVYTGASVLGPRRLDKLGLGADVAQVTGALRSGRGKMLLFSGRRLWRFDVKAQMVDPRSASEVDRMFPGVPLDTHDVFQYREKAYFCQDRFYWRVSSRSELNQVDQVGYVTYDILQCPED
Outline: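 Catalytic domain of proMMP-9 purified from baculovirus-infected T. ni cell media, 0.1 nM in 200 mM NaCl, 50 mM Tris, 5 mM CaCl2, 10 μM ZnSO4, 0.01% Brij 35, pH 7.6. Preincubated with inhibitor 20 min at room temperature; fluorogenic Dnp-Pro-Cha-Gly-Cys(Me)-His-Ala-Lys(Nma)-NH2 added; fluorescence ex 343/em 450 nm; eleven-point 3-fold dilutions give IC50 (nM).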

Mus musculus [2] = assay: Inhibition of soluble TNF-alpha production in LPS-Stimulated mice by administration of 40 mg/kg compound per orally; format: functional; conditions: route oral
Outline: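 Female C3H/hen mice gavaged at 40 mg/kg (5 mL/kg, homogenized suspension in 0.5% HPMC/0.1% Tween 80) 10 min before ip LPS 0.2 mg/kg in PBS. Killed at 90 min; vena cava plasma TNF-α by ELISA. Percent inhibition vs vehicle group, n = 7 each, 2-sided t-test.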

[3] = target: Disintegrin and metalloproteinase domain-containing protein 17 (Homo sapiens, UniProt P78536); assay: Inhibition of TACE using scintillation proximity assay (SPA)
Sequence of Disintegrin and metalloproteinase domain-containing protein 17 (P78536 whole entry, the tested form may be a part): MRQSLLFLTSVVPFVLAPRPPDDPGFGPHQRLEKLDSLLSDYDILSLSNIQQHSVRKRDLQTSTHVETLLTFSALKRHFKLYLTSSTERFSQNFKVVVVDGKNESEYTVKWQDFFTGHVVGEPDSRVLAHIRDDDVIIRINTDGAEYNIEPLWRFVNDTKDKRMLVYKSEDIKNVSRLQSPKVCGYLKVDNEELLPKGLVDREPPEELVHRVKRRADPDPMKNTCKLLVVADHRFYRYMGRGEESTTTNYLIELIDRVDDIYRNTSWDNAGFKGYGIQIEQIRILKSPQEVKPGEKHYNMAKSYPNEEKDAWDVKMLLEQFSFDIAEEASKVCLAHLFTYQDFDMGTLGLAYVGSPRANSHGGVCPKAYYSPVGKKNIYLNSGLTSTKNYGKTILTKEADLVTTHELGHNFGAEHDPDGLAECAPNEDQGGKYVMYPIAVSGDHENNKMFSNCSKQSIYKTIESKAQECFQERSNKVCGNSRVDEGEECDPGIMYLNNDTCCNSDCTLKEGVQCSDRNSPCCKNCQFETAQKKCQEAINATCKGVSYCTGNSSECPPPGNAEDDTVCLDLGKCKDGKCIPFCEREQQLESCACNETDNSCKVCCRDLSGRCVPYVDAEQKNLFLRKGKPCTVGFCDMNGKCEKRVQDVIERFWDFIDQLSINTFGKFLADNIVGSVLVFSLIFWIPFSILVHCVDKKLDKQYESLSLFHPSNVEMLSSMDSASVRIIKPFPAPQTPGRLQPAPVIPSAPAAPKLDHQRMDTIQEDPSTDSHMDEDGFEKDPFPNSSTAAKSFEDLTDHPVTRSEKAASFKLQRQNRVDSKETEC

[4] = Solubility in simulated gastric fluid; format: physicochemical; conditions: read-out: S
Mus musculus [5] = assay: Inhibition of soluble TNF-alpha production in LPS-Stimulated mice by administration of 40 mg/kg compound subcutaneously; format: functional; conditions: sc, route subcutaneous
Outline: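 Female C3H/hen mice given 40 mg/kg sc (0.2 mL; DMSO stock into 0.9% NaCl/30% Trappsol HPB-20, final 1% DMSO) 10 min before ip LPS 0.2 mg/kg in PBS. Plasma from vena cava at 90 min, TNF-α by ELISA; percent inhibition vs vehicle controls, n = 7 per group, 2-sided t-test.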

Rattus norvegicus = organism: Rattus norvegicus; assay: Inhibition of TNF alpha production in rat Zymosan inflammation model; format: functional
Outline: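 Male Lewis rats given single sc dose (50 mg/kg) as aqueous suspension in 5% EtOH, 5% propylene glycol, 10% Cremephore, 10% Molecusol (5 mL/kg), 10 min before intrapleural zymosan (0.5 mg in 0.25 mL H2O).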

CC1CCC(C[C@@H](C(=O)N[C@@H](CCCN=C(N)NS(=O)(=O)c2ccccn2)C(=O)Nc2nccs2)[C@H](C(C)C)N(O)C=O)CC1 (stereo partly drawn)
IC50 (Interstitial collagenase): 96 nM | IC50 (Stromelysin-1): 115 nM | IC50 [1]: 71 nM | inhibition in vivo at 40 mg/kg (Mus musculus [2]): -9% | IC50 [3]: 16 nM

CCC[C@@H]([C@@H](CC(C)C)C(=O)N[C@@H](CCCN=C(N)NS(C)(=O)=O)C(=O)Nc1nccs1)N(O)C=O
solubility [4]: > 1130 µg/mL | IC50 (Interstitial collagenase): 100 nM | IC50 (Stromelysin-1): 122 nM | IC50 [1]: 51 nM | IC50 [3]: 7.9 nM

CCC[C@@H]([C@@H](CC1CCC(C)CC1)C(=O)N[C@@H](CCC/N=C(/N)N[N+](=O)[O-])C(=O)Nc1nccs1)N(O)C=O (stereo partly drawn)
solubility [4]: 160 µg/mL (≈ 281 µM) | IC50 (Interstitial collagenase): 188 nM | IC50 (Stromelysin-1): 200 nM | IC50 [1]: 115 nM | inhibition in vivo at 40 mg/kg (Mus musculus [2]): -19% | inhibition in vivo at 40 mg/kg (Mus musculus [5]): 64% | IC50 [3]: 9 nM

CCC[C@@H]([C@@H](Cc1ccc(C)s1)C(=O)N[C@@H](CCC/N=C(/N)N[N+](=O)[O-])C(=O)Nc1nccs1)N(O)C=O
IC50 (Interstitial collagenase): > 2500 nM | IC50 (Stromelysin-1): 79 nM | IC50 [1]: 190 nM

CCC[C@@H]([C@@H](CC(C)C)C(=O)N[C@@H](CCC/N=C(/N)NS(=O)(=O)c1ccccn1)C(=O)Nc1nccs1)N(O)C=O
IC50 (Interstitial collagenase): 76 nM | IC50 (Stromelysin-1): 84 nM | IC50 [1]: 43 nM | inhibition in vivo at 40 mg/kg (Mus musculus [2]): -28% | IC50 [3]: 6 nM

CC1CCC(C[C@@H](C(=O)N[C@@H](CCCN=C(N)NS(C)(=O)=O)C(=O)Nc2nccs2)[C@H](C(C)C)N(O)C=O)CC1 (stereo partly drawn)
solubility [4]: 1400 µg/mL (≈ 2330 µM) | IC50 (Interstitial collagenase): 122 nM | IC50 (Stromelysin-1): 155 nM | IC50 [1]: 89 nM | inhibition in vivo at 40 mg/kg (Mus musculus [2]): 32% | IC50 [3]: 14 nM

CCC[C@@H]([C@@H](CC(C)C)C(=O)N[C@H](C(=O)Nc1nccs1)[C@H](C)CC/N=C(/N)N[N+](=O)[O-])N(O)C=O
IC50 (Interstitial collagenase): 24 nM | IC50 (Stromelysin-1): 47 nM | IC50 [1]: 13 nM | inhibition in vivo at 40 mg/kg (Mus musculus [2]): -10% | IC50 [3]: 5 nM

NC(=NCCC[C@H](NC(=O)[C@H](CC1CCCCC1)[C@H](C1CC1)N(O)C=O)C(=O)Nc1nccs1)N[N+](=O)[O-]
solubility [4]: 920 µg/mL (≈ 1660 µM) | IC50 (Interstitial collagenase): 144 nM | IC50 (Stromelysin-1): 1490 nM | IC50 [1]: 602 nM | inhibition in vivo at 40 mg/kg (Mus musculus [2]): -3% | inhibition in vivo at 40 mg/kg (Mus musculus [5]): 56% | IC50 [3]: 22 nM

N/C(=N/CCC[C@H](NC(=O)[C@H](CC1CCCCC1)[C@H](CCC(F)(F)F)N(O)C=O)C(=O)Nc1nccs1)N[N+](=O)[O-]
solubility [4]: 54 µg/mL (≈ 88.7 µM) | IC50 (Interstitial collagenase): 110 nM | IC50 (Stromelysin-1): 214 nM | IC50 [1]: 49 nM | inhibition in vivo at 40 mg/kg (Mus musculus [2]): -24% | inhibition in vivo at 40 mg/kg (Mus musculus [5]): 73% | IC50 [3]: 5 nM

CC(C)C[C@@H](C(=O)N[C@H](C(=O)Nc1nccs1)[C@H](C)CC/N=C(/N)NS(C)(=O)=O)[C@H](C(C)C)N(O)C=O
IC50 (Interstitial collagenase): 8.1 nM | IC50 (Stromelysin-1): 49 nM | IC50 [1]: 12 nM | inhibition in vivo at 40 mg/kg (Mus musculus [2]): 7% | IC50 [3]: 35 nM

CC1CCC(C[C@@H](C(=O)N[C@@H](CCC/N=C(/N)N[N+](=O)[O-])C(=O)Nc2nccs2)[C@H](C(C)C)N(O)C=O)CC1 (stereo partly drawn)
solubility [4]: 210 µg/mL (≈ 369 µM) | IC50 (Interstitial collagenase): 85 nM | IC50 (Stromelysin-1): 76 nM | IC50 [1]: 35 nM | inhibition in vivo at 40 mg/kg (Mus musculus [2]): -6% | inhibition in vivo at 40 mg/kg (Mus musculus [5]): 71%

CCC[C@@H]([C@@H](Cc1ccc(C)s1)C(=O)N[C@@H](CCC/N=C(/N)NS(=O)(=O)c1ccccn1)C(=O)Nc1nccs1)N(O)C=O
IC50 (Interstitial collagenase): > 2700 nM | IC50 (Stromelysin-1): 218 nM | IC50 [1]: 379 nM | IC50 [3]: 11 nM

CC(C)C[C@@H](C(=O)N[C@@H](CCC/N=C(/N)N[N+](=O)[O-])C(=O)Nc1nccs1)[C@H](Cc1ccccc1)N(O)C=O
IC50 (Interstitial collagenase): 26 nM | IC50 (Stromelysin-1): 31 nM | IC50 [1]: 11 nM

CC(C)C[C@@H](C(=O)N[C@H](C(=O)Nc1nccs1)[C@H](C)CC/N=C(/N)NS(C)(=O)=O)[C@H](CCC(F)(F)F)N(O)C=O
IC50 (Interstitial collagenase): 52 nM | IC50 (Stromelysin-1): 17 nM | IC50 [1]: 22 nM | inhibition in vivo at 40 mg/kg (Mus musculus [2]): -5% | IC50 [3]: 8 nM

CC(C)C[C@@H](C(=O)N[C@H](C(=O)Nc1nccs1)[C@H](C)CC/N=C(/N)NS(C)(=O)=O)[C@H](C)N(O)C=O
solubility [4]: > 2130 µg/mL | IC50 (Interstitial collagenase): 18 nM | IC50 (Stromelysin-1): 169 nM | IC50 [1]: 8.5 nM | inhibition in vivo at 40 mg/kg (Mus musculus [2]): -3% | IC50 [3]: 12 nM

CC(C)C[C@@H](C(=O)N[C@H](C(=O)Nc1nccs1)[C@H](C)CC/N=C(/N)N[N+](=O)[O-])[C@H](C)N(O)C=O
solubility [4]: > 850 µg/mL | IC50 (Interstitial collagenase): 38 nM | IC50 (Stromelysin-1): 273 nM | IC50 [1]: 19 nM | inhibition in vivo at 40 mg/kg (Mus musculus [2]): -2% | IC50 [3]: 7 nM

CCC[C@@H]([C@@H](CC(C)C)C(=O)N[C@@H](CCC/N=C(/N)N[N+](=O)[O-])C(=O)Nc1nccs1)N(O)C=O
solubility [4]: > 1600 µg/mL | IC50 (Interstitial collagenase): 34 nM | IC50 (Stromelysin-1): 31 nM | IC50 [1]: 13 nM | inhibition in vivo at 40 mg/kg (Mus musculus [2]): -29% | inhibition in vivo at 40 mg/kg (Mus musculus [5]): 96% | Inhibition (Rattus norvegicus): 30%

CC(C)C[C@@H](C(=O)N[C@@H](CCC/N=C(/N)NS(C)(=O)=O)C(=O)Nc1nccs1)[C@H](C(C)C)N(O)C=O
IC50 (Interstitial collagenase): 21 nM | IC50 (Stromelysin-1): 62 nM | IC50 [1]: 22 nM | IC50 [3]: 42 nM

CCC[C@@H]([C@@H](CC1CCC(C)CC1)C(=O)N[C@@H](CCCN=C(N)NS(=O)(=O)c1ccccn1)C(=O)Nc1nccs1)N(O)C=O (stereo partly drawn)
solubility [4]: 160 µg/mL (≈ 241 µM) | IC50 (Interstitial collagenase): 133 nM | IC50 (Stromelysin-1): 282 nM | IC50 [1]: 143 nM | IC50 [3]: 6 nM

CCC[C@@H]([C@@H](CC(C)C)C(=O)N[C@H](C(=O)Nc1nccs1)[C@H](C)CCN=C(N)NS(C)(=O)=O)N(O)C=O
IC50 (Interstitial collagenase): 57 nM | IC50 (Stromelysin-1): 156 nM | IC50 [1]: 48 nM | inhibition in vivo at 40 mg/kg (Mus musculus [2]): 28% | IC50 [3]: 6 nM

CCC[C@@H]([C@@H](CC1CCCCC1)C(=O)N[C@@H](CCC/N=C(/N)N[N+](=O)[O-])C(=O)Nc1nccs1)N(O)C=O
solubility [4]: 330 µg/mL (≈ 595 µM) | IC50 (Interstitial collagenase): 108 nM | IC50 (Stromelysin-1): 203 nM | IC50 [1]: 55 nM | inhibition in vivo at 40 mg/kg (Mus musculus [2]): -27% | inhibition in vivo at 40 mg/kg (Mus musculus [5]): 72% | IC50 [3]: 8 nM
